Assay outcomes deposited in PubChem by several laboratories.
In the library only some 9.4% were active in any assay of this set; here they are far more common.
T cruzi repl: T. cruzi replication inhibition; T. cruzi beta-gal in NIH3T3, luminescence, 90 h; inhibition, % (concentration not given with the values); 300,000 tested, 1.4% active;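 active = mean inhibition across valid replicates above about 55%, limit read from the data; inconclusive = mean below that limit but half or more replicates reach it; inactive = mean below it, under half of replicates reach it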;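 also: signal also drops with host cell toxicity which is not excluded here; 0% = plate median of DMSO wells and 100% = zero luminescence signal; higher percent means less beta-gal luminescence so fewer parasites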
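Read-out: Parasite load inhibition, % | Test system: Mouse NIH/3T3 fibroblasts infected with β-gal-expressing T. cruzi Tulahuen C4 | Amount: 5,000 cells/well | Medium: DMEM, 2% fetal bovine serum | Signal: GalScreen β-gal luminescence, detergent lysis, 60 min | Timing: 3 h attach, ≥90 h co-culture | Also added: Tulahuen C4 trypomastigotes, 5000/well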
L major viab: reduces viability of Leishmania major promastigotes; resazurin fluorescence viability; inhibition, % at 10 µM; 200,000 tested, 9% active; AID 1063; in the data active = inhibition above about 50%;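 also: promastigotes grown with compound for 44 hours at 28 °C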
Mdm2 MdmX PPI: inhibitors of human Mdm2/MdmX interaction. O15151+Q00987. SaOS-2 split-luciferase Mdm2/MdmX complementation, luminescence. inhibition, % at 8 µM. 330,000 tested, 3% active. AID 485346;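 active = inhibition of at least 50% at 8 µM in the primary screen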
Target sequence (O15151 whole entry, looked up): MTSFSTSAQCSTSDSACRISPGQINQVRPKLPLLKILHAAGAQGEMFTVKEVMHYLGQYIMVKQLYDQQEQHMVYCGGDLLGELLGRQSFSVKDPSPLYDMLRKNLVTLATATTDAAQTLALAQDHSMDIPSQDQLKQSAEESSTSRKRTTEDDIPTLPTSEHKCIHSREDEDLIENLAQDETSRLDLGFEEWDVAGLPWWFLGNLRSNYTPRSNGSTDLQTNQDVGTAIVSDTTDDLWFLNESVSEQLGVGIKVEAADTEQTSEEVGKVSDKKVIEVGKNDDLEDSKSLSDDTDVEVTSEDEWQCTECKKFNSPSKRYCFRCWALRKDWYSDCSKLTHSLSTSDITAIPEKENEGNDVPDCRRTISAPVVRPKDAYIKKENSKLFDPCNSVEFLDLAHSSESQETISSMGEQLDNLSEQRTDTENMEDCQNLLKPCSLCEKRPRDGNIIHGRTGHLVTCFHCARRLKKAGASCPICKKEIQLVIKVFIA
Target sequence (Q00987 whole entry, looked up): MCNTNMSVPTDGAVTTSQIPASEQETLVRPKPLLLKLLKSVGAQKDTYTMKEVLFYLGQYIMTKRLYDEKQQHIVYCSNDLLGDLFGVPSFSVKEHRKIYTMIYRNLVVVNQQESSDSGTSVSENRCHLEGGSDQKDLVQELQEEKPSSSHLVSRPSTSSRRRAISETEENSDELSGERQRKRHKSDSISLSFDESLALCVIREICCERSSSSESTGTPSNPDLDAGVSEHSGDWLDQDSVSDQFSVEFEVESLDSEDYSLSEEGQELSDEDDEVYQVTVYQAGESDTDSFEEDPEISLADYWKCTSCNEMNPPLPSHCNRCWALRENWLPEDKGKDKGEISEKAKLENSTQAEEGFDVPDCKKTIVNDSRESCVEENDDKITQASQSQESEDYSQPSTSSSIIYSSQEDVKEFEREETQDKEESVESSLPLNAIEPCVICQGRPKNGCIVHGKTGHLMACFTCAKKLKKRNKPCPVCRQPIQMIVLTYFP
SKKanGAS inh: inhibitors of SKKanGAS S. pyogenes growth in kanamycin (SK-promoter or general growth effect); BacTiter-Glo, 6 h; inhibition, % at 7.5 µM; 300,000 tested, 1.3% active; AID 1662;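 active = mean replicate score, as percent of positive control median, at least 50; inconclusive = mean below 50 but one replicate at or above 50; inactive = mean and every replicate below 50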;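 also: strain carries kanamycin resistance gene driven by streptokinase promoter and grows in 40 µg/ml kanamycin; loss of luminescence reflects streptokinase promoter inhibition or plain growth inhibition; 0% = median of DMSO wells and 100% = positive control at its reference dose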
CSC inhib: cancer stem cell inhibition | cancer stem cell-like cells viability, luminescence | inhibition, % at 7.5 µM | 300,000 tested, 1.1% active; in the data active = inhibition above about 75%; inconclusive = no clear call, values can overlap the other calls; tested in HMLE shEcad cells
Beta apoptosis: blocks beta cell apoptosis | INS-1E cytokine-induced death, ATP luminescence, 48 h; percent of positive-control rescue, neutral wells zero | protection from apoptosis, % (concentration not given with the values) | 300,000 tested, 0.8% active;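 active = Every replicate reaches about 75%, or at least half do and their mean reaches it too, limit read from the data; inconclusive = At least half of replicates reach the limit but their mean does not; inactive = Under half of replicates reach the limit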;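 also: 0% = cytokine-treated negative control wells and 100% = positive control rescue; higher means more ATP so stronger rescue from cytokine killing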
* marks the source's active call; other numbers are inactive results.

How did CCOc1ccc2oc(C(=O)NC3CC(C)(C)NC(C)(C)C3)c(C)c2c1 do in these assays?
T cruzi repl: 42.7; L major viab: 82.3*; Mdm2 MdmX PPI: 34.1; SKKanGAS inh: 8.1; Beta apoptosis: -0.3

How did COc1ccc(C2NC(c3ccc(OC)cc3OC)C(C)C(=O)C2C)c(OC)c1 (stereo unspecified) do in these assays?
T cruzi repl: -6.0; L major viab: -5.6; Mdm2 MdmX PPI: 7.6; SKKanGAS inh: 1.0; CSC inhib: -1.1; Beta apoptosis: -9.4

Results for CCOc1cccc2cc(-c3csc(NC(=O)CCC(=O)NCCCN4CCC(C)CC4)n3)c(=O)oc12 ?
T cruzi repl: -8.3; L major viab: 62.0*; Mdm2 MdmX PPI: -58.8; SKKanGAS inh: 4.0; CSC inhib: 4.6; Beta apoptosis: -3.8

What do the screens show for `Cc1cccc(C2CC(c3ccc(Cl)cc3)Nc3nc(N)nn32)c1` (stereo unspecified)?
T cruzi repl: 25.1; L major viab: 64.3*; Mdm2 MdmX PPI: -9.6; SKKanGAS inh: -7.9; Beta apoptosis: -3.5

What do the screens show for `CCn1cc(/C=C(\NC(=O)c2ccccc2)C(=O)N2CCOCC2)c2ccccc21`?
T cruzi repl: -7.3; Mdm2 MdmX PPI: 27.8; SKKanGAS inh: 4.9

How did COc1ccc(-n2ncc(N(C)n3cccc3)c(Cl)c2=O)cc1 do in these assays?
L major viab: 2.9; Mdm2 MdmX PPI: -66.5; SKKanGAS inh: 0.5; CSC inhib: 2.4; Beta apoptosis: -5.8

What do the screens show for `COC(=O)C(C(=O)OC)C(C[N+](=O)[O-])c1ccc(OC)c(OC)c1` (stereo unspecified)?
T cruzi repl: -0.3; L major viab: 99.9*; Mdm2 MdmX PPI: 1.0; SKKanGAS inh: -6.0; CSC inhib: 7.9; Beta apoptosis: 1.7

What do the screens show for `COc1cc(C2CC(=O)Nc3n[nH]c(-c4ccccc4)c32)cc(OC)c1OC` (stereo unspecified)?
T cruzi repl: 19.7; Mdm2 MdmX PPI: 49.7; SKKanGAS inh: -8.7; CSC inhib: 31.0; Beta apoptosis: -1.1

Results for Cc1cc([N+](=O)[O-])cc(/C=N/n2c(C)nc3ccccc3c2=O)c1O ?
T cruzi repl: 4.2; Mdm2 MdmX PPI: 13.9; SKKanGAS inh: 71.6*; CSC inhib: 7.2; Beta apoptosis: -1.6

What do the screens show for `CC(c1nnnn1C(C)(C)C)N(Cc1cccnc1)Cc1ccccc1Cl` (stereo unspecified)?
T cruzi repl: 65.9*; L major viab: 96.5*; Mdm2 MdmX PPI: 6.1; SKKanGAS inh: -0.5; CSC inhib: -4.1; Beta apoptosis: 7.3

What do the screens show for `COc1ccc(C2C(=O)c3ccccc3C2=O)c(OC)c1`?
T cruzi repl: 0.4; L major viab: -0.5; Mdm2 MdmX PPI: -260.6; SKKanGAS inh: 1.8; CSC inhib: -4.4; Beta apoptosis: -7.5

Results for O=C(CN1C(=O)NC2(CCCCC2)C1=O)Nc1ccc2c(c1)OCCCO2 ?
Mdm2 MdmX PPI: -120.7; CSC inhib: -10.8; Beta apoptosis: -8.3

How did Cc1cccc(NC(=S)NC2CCN(Cc3ccccc3)CC2)c1C do in these assays?
T cruzi repl: 42.7; L major viab: 89.2*; Mdm2 MdmX PPI: 14.5; SKKanGAS inh: -13.8; CSC inhib: -3.9; Beta apoptosis: -0.7

Results for S=C(Nc1ccc2nsnc2c1)N1CCCCCC1 ?
T cruzi repl: 22.7; L major viab: -4.4; Mdm2 MdmX PPI: -69.9; SKKanGAS inh: 4.1; CSC inhib: 3.8; Beta apoptosis: 1.4

What do the screens show for `Cc1cc(C)nc(Sc2ccc([N+](=O)[O-])cc2[N+](=O)[O-])n1`?
T cruzi repl: 13.1; L major viab: 86.6*; Mdm2 MdmX PPI: 39.4; SKKanGAS inh: 1.3; CSC inhib: 35.6; Beta apoptosis: -17.0

What do the screens show for `OC(COc1ccccc1)CN1CCCC1` (stereo unspecified)?
T cruzi repl: -0.6; L major viab: -4.8; Mdm2 MdmX PPI: -2.9; SKKanGAS inh: -0.5; CSC inhib: -0.4; Beta apoptosis: -4.0

Results for COc1ccc(N2CCN(C(=O)c3ccc(C)cc3)CC2)c([N+](=O)[O-])c1 ?
T cruzi repl: 1.7; L major viab: 54.0*; Mdm2 MdmX PPI: 15.8; SKKanGAS inh: -0.5; CSC inhib: -10.8; Beta apoptosis: 0.3

What do the screens show for `O=C1C(Nc2ccc(O)cc2)=C/C(=N/S(=O)(=O)c2cccs2)c2ccccc21`?
T cruzi repl: 58.3*; L major viab: 100.4*; SKKanGAS inh: 87.3*

What do the screens show for `Oc1cccc(/C=N/NC(=S)Nc2cccnc2)c1O`?
T cruzi repl: -16.6; L major viab: 98.8*; SKKanGAS inh: 22.2; CSC inhib: 73.8; Beta apoptosis: 87.3*

How did O=C(COC(=O)/C=C/c1ccccc1[N+](=O)[O-])NCc1ccco1 do in these assays?
Mdm2 MdmX PPI: 16.0; CSC inhib: -12.5; Beta apoptosis: -10.7

What do the screens show for `Cc1cc(C)c(-c2noc(C(=O)OC(C)(C)C)c2C(=O)OC(C)(C)C)c(C)c1`?
T cruzi repl: 26.4; L major viab: 14.1; Mdm2 MdmX PPI: 9.2; SKKanGAS inh: 71.5*; CSC inhib: -1.8; Beta apoptosis: 4.2

What do the screens show for `CCc1ccc2nc(SCC(=O)N3CCCCC3)c(C#N)cc2c1`?
T cruzi repl: 30.0; L major viab: 3.9; Mdm2 MdmX PPI: -16.9; SKKanGAS inh: -10.9; CSC inhib: -23.2; Beta apoptosis: -1.6

Results for Fc1ccccc1N1CCN(C2CCCN(Cc3ccccc3C(F)(F)F)C2)CC1 (stereo unspecified) ?
T cruzi repl: 14.1; Mdm2 MdmX PPI: -3.6; SKKanGAS inh: 2.1; CSC inhib: 8.4

How did S=C(Nc1ccccc1Cl)N1CCCC(c2ccccc2)=N1 do in these assays?
T cruzi repl: 35.5; Mdm2 MdmX PPI: -2.8; SKKanGAS inh: 1.1; CSC inhib: 83.5*; Beta apoptosis: -2.6

What do the screens show for `CCOC(=O)c1ccc(NC(=O)Nc2ccc(OC)c(OC)c2)cc1`?
T cruzi repl: -8.6; L major viab: 57.7*; Mdm2 MdmX PPI: 12.0; SKKanGAS inh: -23.9; CSC inhib: -10.5; Beta apoptosis: 1.8

How did COC(=O)c1c(NC(=O)/C=C/c2ccc3c(c2)OCO3)sc(C)c1C do in these assays?
T cruzi repl: -5.2; L major viab: -7.0; Mdm2 MdmX PPI: 4.1; SKKanGAS inh: -9.1; CSC inhib: 103.2*; Beta apoptosis: -4.8

Results for Cc1cccc(Nc2ncnc3onc(-c4cccc(Cl)c4)c23)c1C ?
T cruzi repl: -12.2; Mdm2 MdmX PPI: 26.7; SKKanGAS inh: 4.9; CSC inhib: 0.4; Beta apoptosis: 8.6
